Measurements reported in ChEMBL document CHEMBL4422642, “Antiproliferative and Antimigratory Effects of a Novel YAP-TEAD Interaction Inhibitor Identified Using in Silico Molecular Docking” (J Med Chem, 2019).
Active and inactive are the calls of the source. The calls are words filed in the database; no cut-off is given here.

Key:
[1] = Inhibition of TEAD (unknown origin) expressed in human HeLa cells after 6 hrs by nanoluciferase reporter gene assay; assay type: cell-based
In short: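 HeLa cells stably transduced with a lentiviral 8×TEAD-element secreted nanoluciferase reporter were seeded at 2 × 10^4 cells/well and grown 48 h. They were washed and treated with compound for 2 h, washed again and re-treated for 4 h. Secreted nanoluciferase in the conditioned medium was assayed with NanoGlo; n = 3.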

[2] = target: Transcriptional enhancer factor TEF-1 (Homo sapiens, UniProt P28347); test: Binding affinity to TEAD1 (194 to 411 residues) (unknown origin) by ITC assay
In short: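 Isothermal titration calorimetry with purified recombinant TEAD1 (residues 194–411). The GST tag was removed by PreScission protease cleavage at 4 °C for 18 h, glutathione was removed by dialysis against PBS, and free GST was removed with glutathione resin.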

[3] = target: T1, Transcriptional enhancer factor TEF-4 (Homo sapiens, UniProt Q15562); test: Inhibition of Gal4-fused TEAD2 (unknown origin) interaction with YAP expressed in human HeLa cells assessed as basal transcriptional activity level up to 100 uM after 6 hrs by nanoluciferase reporter gene assay; assay type: cell-based
[4] = target: Transcriptional enhancer factor TEF-5 (Homo sapiens, UniProt Q99594); test: Inhibition of Gal4-fused TEAD3 (unknown origin) interaction with YAP expressed in human HeLa cells assessed as basal transcriptional activity level up to 100 uM after 6 hrs by nanoluciferase reporter gene assay; assay type: cell-based
[5] = target: T1, Transcriptional enhancer factor TEF-4; test: Inhibition of Gal4-fused TEAD2 (unknown origin) interaction with YAP expressed in human HeLa cells assessed as basal transcriptional activity level after 6 hrs by nanoluciferase reporter gene assay; assay type: cell-based
Rattus norvegicus = species: Rattus norvegicus; test: Inhibition of TEAD in rat VSMC assessed as reduction in MYOC m-RNA expression at 60 uM by RT-qPCR analysis
In short: (§1)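 Rat aortic VSMCs (male Sprague-Dawley, 10% FCS/DMEM) were treated with 60 μM compound for 6 h; n = 3. Total RNA was reverse-transcribed with random primers and quantified by SYBR Green qPCR. Data were normalized to nonstimulated controls.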

VSMC [6] = test: Inhibition of GAPDH m-RNA expression in rat VSMC at 60 uM by RT-qPCR analysis; assay type: functional, cell-based; in short: as §1
VSMC [7] = test: Inhibition of 36B4 m-RNA expression in rat VSMC at 60 uM by RT-qPCR analysis; assay type: functional, cell-based; in short: as §1
MCF7 = test: Antiproliferative activity against human MCF7 assessed as reduction in EdU incorporation up to 40 uM after 24 hrs by Hoechst 33342 staining-based fluorescence assay; assay type: functional, cell-based
[8] = target: T2, Serum response factor (Homo sapiens) (UniProt P11831); test: Inhibition of SRF (unknown origin) mediated VP16 transcription expressed in human HeLa cells assessed as basal transcriptional activity level up to 100 uM after 6 hrs by nanoluciferase reporter gene assay; assay type: cell-based
T2 sequence (whole entry): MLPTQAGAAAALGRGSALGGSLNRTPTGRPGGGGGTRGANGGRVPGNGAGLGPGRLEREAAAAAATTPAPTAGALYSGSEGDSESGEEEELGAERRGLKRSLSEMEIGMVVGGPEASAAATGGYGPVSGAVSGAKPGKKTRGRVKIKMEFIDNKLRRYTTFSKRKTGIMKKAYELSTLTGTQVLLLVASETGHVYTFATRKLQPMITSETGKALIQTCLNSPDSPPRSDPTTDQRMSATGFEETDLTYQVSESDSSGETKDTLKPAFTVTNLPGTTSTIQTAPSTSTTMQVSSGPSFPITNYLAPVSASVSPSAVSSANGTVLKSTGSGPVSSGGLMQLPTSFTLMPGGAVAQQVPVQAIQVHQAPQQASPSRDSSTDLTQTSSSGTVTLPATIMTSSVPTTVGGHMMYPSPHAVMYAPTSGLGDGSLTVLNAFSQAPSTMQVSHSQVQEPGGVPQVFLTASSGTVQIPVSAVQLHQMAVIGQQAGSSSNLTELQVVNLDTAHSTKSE

T1 sequence (Q15562 whole entry, the tested form may be a part): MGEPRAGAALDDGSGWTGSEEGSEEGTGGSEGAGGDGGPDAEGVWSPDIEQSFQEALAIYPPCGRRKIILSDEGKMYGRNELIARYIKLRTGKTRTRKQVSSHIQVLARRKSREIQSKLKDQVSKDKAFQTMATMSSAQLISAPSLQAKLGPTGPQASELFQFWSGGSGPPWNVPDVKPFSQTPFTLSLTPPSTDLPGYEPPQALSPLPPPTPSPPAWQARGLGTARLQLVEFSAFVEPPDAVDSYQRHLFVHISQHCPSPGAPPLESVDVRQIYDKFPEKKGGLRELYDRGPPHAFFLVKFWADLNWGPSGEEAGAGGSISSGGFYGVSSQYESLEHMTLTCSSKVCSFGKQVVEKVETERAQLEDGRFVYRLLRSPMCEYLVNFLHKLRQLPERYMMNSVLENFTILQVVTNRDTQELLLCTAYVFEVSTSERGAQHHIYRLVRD
Chain of Transcriptional enhancer factor TEF-1 (P28347 whole entry, the tested form may be a part): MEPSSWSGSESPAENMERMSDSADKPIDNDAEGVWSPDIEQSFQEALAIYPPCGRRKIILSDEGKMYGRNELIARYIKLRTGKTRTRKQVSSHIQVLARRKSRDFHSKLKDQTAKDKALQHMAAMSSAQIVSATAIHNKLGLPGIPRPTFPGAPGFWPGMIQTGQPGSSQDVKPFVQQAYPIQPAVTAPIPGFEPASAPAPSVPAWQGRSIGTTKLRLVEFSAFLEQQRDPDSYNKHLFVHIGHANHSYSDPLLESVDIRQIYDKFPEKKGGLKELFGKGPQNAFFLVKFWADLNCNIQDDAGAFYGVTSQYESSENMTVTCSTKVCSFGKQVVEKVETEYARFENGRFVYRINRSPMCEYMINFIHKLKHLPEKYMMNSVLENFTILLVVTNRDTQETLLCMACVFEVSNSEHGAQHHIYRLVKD
Chain of Transcriptional enhancer factor TEF-5 (Q99594 whole entry, the tested form may be a part): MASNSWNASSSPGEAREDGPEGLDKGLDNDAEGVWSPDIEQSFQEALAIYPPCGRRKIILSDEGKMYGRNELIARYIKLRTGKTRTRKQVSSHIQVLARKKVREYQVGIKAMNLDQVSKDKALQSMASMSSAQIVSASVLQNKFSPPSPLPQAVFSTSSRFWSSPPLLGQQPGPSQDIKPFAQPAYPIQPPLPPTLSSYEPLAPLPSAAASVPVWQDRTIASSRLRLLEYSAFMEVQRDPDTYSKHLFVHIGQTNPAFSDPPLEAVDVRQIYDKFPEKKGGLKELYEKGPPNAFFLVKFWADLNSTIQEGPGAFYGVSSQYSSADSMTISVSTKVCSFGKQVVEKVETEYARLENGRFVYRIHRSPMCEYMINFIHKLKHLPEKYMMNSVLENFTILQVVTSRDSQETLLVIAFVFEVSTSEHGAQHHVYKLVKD

For `Cc1ccc2c(c1)c1c3n2CCNC3CCC1` (stereo not given) [PIRLINDOLE], the IC50 [1] was 70 µM, the Kd [2] was 12 µM and the inhibition [3] was “Active”. For the same compound, the inhibition [4] was “Active”, the IC50 [5] was 33 µM and the inhibition (Rattus norvegicus) was “Active”. For the same compound, the inhibition (VSMC [6]) was “inactive”, the inhibition (VSMC [7]) was “inactive” and the Activity (MCF7) was “inactive”. For the same compound, the inhibition [8] was “inactive”.
